Experimental data taken from ChEMBL document CHEMBL2057143, “Identification of a class of novel tubulin inhibitors” (J Med Chem, 2012).
Values belong to the molecule of their own block, whether it stands above or below them. Activity calls are given as the source filed them. No cut-off for these calls is given here.

How the values were obtained:
[1] = test system: SK-BR-3; assay: Binding affinity to alpha-tubulin in human SKBR3 cell lysate at 25 uM after 30 mins by mass spectrometric analysis; assay type: cell-free
Summary of the method: (§1)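 SKBR-3 cells (1.0 × 10^7) were lysed in NP-40 buffer with protease inhibitors and sonicated. Lysate was incubated with biotinylated probe (25 μM final) for 1 h at room temperature, then with neutravidin resin for 30 min. After five binding-buffer washes, bound proteins were eluted with buffer containing compound at 25 and 50 μM. Resin was boiled in SDS buffer. Samples were run on SDS-PAGE and silver-stained; bands were trypsin-digested in-gel and analysed by LC-QTOF/MS.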

[2] = test system: SK-BR-3; assay: Binding affinity to beta-tubulin in human SKBR3 cell lysate at 25 uM after 30 mins by mass spectrometric analysis; assay type: cell-free; summary of the method: as §1
[3] = target: Heat shock protein beta-1 (Homo sapiens) (UniProt P04792); assay: Binding affinity to Hsp27 in human SKBR3 cell lysate at 25 uM after 30 mins by mass spectrometric analysis; assay type: cell-free; settings: SK-BR-3; summary of the method: as §1
[4] = test system: SK-BR-3; assay: Binding affinity to pure alpha-tubulin in human SKBR3 cell lysate at 25 to 50 uM after 1 hr by Western blot analysis; assay type: cell-free
Summary of the method: (§2)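 Pure proteins, 10 μM bovine brain tubulin or recombinant Hsp27, were tested in separate experiments. Each was incubated with 2 μM biotinylated probe for 1 h at room temperature, then with neutravidin resin for 30 min. After five washes with binding buffer, bound protein was eluted twice with buffer containing compound at 25 and 50 μM. Eluates and resin were denatured, run on SDS-PAGE, transferred to PVDF and probed with α-/β-tubulin or Hsp27 antibodies.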

[5] = test system: SK-BR-3; assay: Binding affinity to pure beta-tubulin in human SKBR3 cell lysate at 25 to 50 uM after 1 hr by Western blot analysis; assay type: cell-free; summary of the method: as §2
[6] = target: Heat shock protein beta-1 (Homo sapiens) (UniProt P04792); assay: Binding affinity to pure Hsp27 in human SKBR3 cell lysate at 25 to 50 uM after 1 hr by Western blot analysis; assay type: cell-free; settings: SK-BR-3; summary of the method: as §2
[7] = species on record: Bos taurus; assay: Binding affinity to bovine brain tubulin at 2 uM after 1 hr by SDS-PAGE analysis in preincubated with 10 uM colchicine
Summary of the method: (§3)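 Bovine brain tubulin (10 μM) was preincubated with 10 μM colchicine or paclitaxel for 1 h at room temperature. It was then incubated with 2 μM biotinylated probe in binding buffer for 1 h at room temperature and loaded onto a neutravidin resin column for 30 min. The resin was washed five times with binding buffer, then twice with buffer containing compound (25, 50 μM). Eluates and resin were analysed by SDS-PAGE and Western blot with tubulin antibody.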

[8] = species on record: Bos taurus; assay: Binding affinity to bovine brain tubulin at 2 uM after 1 hr by SDS-PAGE analysis in preincubated with 10 uM paclitaxel; summary of the method: as §3
[9] = test system: SK-BR-3; assay: Growth inhibition of human SKBR3 cells after 48 hrs by MTT assay; assay type: functional, cell-based; settings: SK-BR-3, 48 h
Summary of the method: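 Cells were seeded for 24 h, then exposed to a range of compound concentrations (DMSO ≤0.1% final) for 48 h. MTT (0.5 mg/mL) was added for 2 h, formazan was dissolved in DMSO and A570 read. Six replicates; IC50 from nonlinear regression.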

[10] = target: Heat shock protein beta-1 (Homo sapiens) (UniProt P04792); assay: Binding affinity to pure Hsp27 in human SKBR3 cell lysate at 2 uM after 1 hr by Western blot analysis; settings: SK-BR-3
[11] = target: Heat shock protein beta-1 (Homo sapiens) (UniProt P04792); assay: Inhibition of Hsp27 phosphorylation in human SKBR3 cells at 0.5 to 1 uM after 24 hrs by Western blot analysis; settings: SK-BR-3
[12] = species on record: Bos taurus; assay: Inhibition of bovine brain tubulin polymerization after 20 mins by spectrophotometric analysis
[13] = target: T1, Tubulin (Homo sapiens) (UniProt P68371+Q9H4B7+P0DPH7+P68366+Q13509+Q71U36+P04350+Q3ZCM7+P07437+P68363+Q9BQE3+Q6PEY2+Q13885+Q9BVA1+Q9BUF5); assay: Inhibition of tubulin polymerization in human SKBR3 cells assessed as microtubule disorganization at 0.5 to 1 uM after 12 hrs by fluorescence microscopic analysis; assay type: cell-based; settings: SK-BR-3
Summary of the method: (§4)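 SKBR-3 cells in chamber slides were grown to 70% confluence, then treated with 0.5 or 1 μM compound for 12 and 24 h; untreated cells and 0.05 μM nocodazole served as controls. Cells were fixed in 4% paraformaldehyde, permeabilized with 0.2% Triton X-100 and blocked with 2% goat serum. They were stained with biotinylated anti-tubulin (1:200, overnight 4 °C) plus Alexa Fluor 488 streptavidin and imaged by fluorescence microscopy.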

[14] = target: T1, Tubulin (Homo sapiens); assay: Inhibition of tubulin polymerization in human SKBR3 cells assessed as decrease in microtubule density at 0.5 to 1 uM after 12 hrs by fluorescence microscopic analysis; assay type: cell-based; settings: SK-BR-3; summary of the method: as §4
[15] = target: T1, Tubulin (Homo sapiens); assay: Inhibition of tubulin polymerization in human SKBR3 cells assessed as microtubule disorganization at 0.5 to 1 uM after 24 hrs by fluorescence microscopic analysis; assay type: cell-based; settings: SK-BR-3; summary of the method: as §4
[16] = target: T1, Tubulin (Homo sapiens); assay: Inhibition of tubulin polymerization in human SKBR3 cells assessed as decrease in microtubule density at 0.5 to 1 uM after 24 hrs by fluorescence microscopic analysis; assay type: cell-based; settings: SK-BR-3; summary of the method: as §4
[17] = target: Heat shock protein beta-1 (Homo sapiens) (UniProt P04792); assay: Induction of Hsp27 phosphorylation in human SKBR3 cells at 50 to 100 nM after 24 hrs by SDS-PAGE analysis; assay type: cell-based; settings: SK-BR-3
Summary of the method: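 SKBR-3 cells were treated for 24 h with 50 and 100 nM nocodazole, with compound or KRIBB3 run alongside. Lysates (50 μg protein) were separated on 12% SDS-PAGE and transferred to PVDF. Membranes were blocked 1 h and probed for pSer78 Hsp27, with total Hsp27 and actin as loading controls, then detected by HRP secondary and ECL.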

Chain of Heat shock protein beta-1 (Homo sapiens) (P04792 whole entry): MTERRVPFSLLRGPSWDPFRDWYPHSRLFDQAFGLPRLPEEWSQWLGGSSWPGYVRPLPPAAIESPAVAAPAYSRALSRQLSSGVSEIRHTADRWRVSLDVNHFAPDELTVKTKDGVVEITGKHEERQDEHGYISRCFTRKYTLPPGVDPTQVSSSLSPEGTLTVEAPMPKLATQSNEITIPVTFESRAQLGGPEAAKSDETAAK

SMILES: Cc1ccc(C)c(COc2cc(NC(=O)c3ccc4c(c3)OCO4)ccc2N(CCCCCCNC(=O)CCCC[C@H]2SC[C@H]3NC(=O)N[C@H]32)S(C)(=O)=O)c1
Activity [1]: Active | Activity [2]: Active | Activity [3]: Active | Activity [4]: Active | Activity [5]: Active | Activity [6]: Active | Activity [7]: inactive | Activity [8]: Active | IC50 [9]: 2 µM

SMILES: CCc1cc(-c2oncc2-c2ccc(OC)cc2)c(O)cc1OC
Activity [10]: Active | inhibition [11]: Active

SMILES: Cc1ccc(C)c(COc2cc(NC(=O)Cc3ccccc3)ccc2N(C)S(C)(=O)=O)c1
IC50 [9]: 121 µM

Now from value to molecule:

inhibition [12]: Dose-dependent effect | inhibition [13]: Active | inhibition [14]: Active | inhibition [15]: Active | inhibition [16]: Active
SMILES: Cc1ccc(C)c(COc2cc(NC(=O)c3ccc4c(c3)OCO4)ccc2N(C)S(C)(=O)=O)c1

IC50 [9]: 62.9 µM
SMILES: CN(c1ccc(NC(=O)c2ccc3c(c2)OCO3)cc1OCc1ccccc1)S(C)(=O)=O

Activity [17]: Active
SMILES: COC(=O)Nc1nc2cc(C(=O)c3cccs3)ccc2[nH]1
